From PubChem BioAssay AID1381 (University of Pittsburgh Molecular Library Screening Center, 2008) come the findings set out here.

This assay is described as follows: inhibitors of GR-EGFP nuclear translocation, primary screen, dynein cargo transport inhibitor project, imaging, high-content, 3617.4 mouse cells (AID 1381). Particulars: stimulated with dexamethasone, 1 µM. In short, it runs like this: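 Buffer or medium – tet-free medium with charcoal-stripped serum · Signal – automated 10x imaging of fixed Hoechst-stained cells · Also added – dexamethasone agonist, 1.0 µM final, for 30 min · Incubation – induction 48 h, compound 1 h, agonist 30 min · Read-out – GR-EGFP nuclear translocation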

Where [1] appears, read: measured here: cell count per field, at 20 µM.
Setting [2] is: measured here: cytoplasmic GR-EGFP intensity, at 20 µM, stronger effect = higher value.
Where [3] appears, read: measured here: nuclear GR-EGFP intensity, at 20 µM, stronger effect = lower value.
Where [4] appears, read: measured here: cell count per field, at 50 µM.
[5] abbreviates: measured here: cytoplasmic GR-EGFP intensity, at 50 µM, stronger effect = higher value.
[6] abbreviates: measured here: nuclear GR-EGFP intensity, at 50 µM, stronger effect = lower value.

The whole screen tested about 220,000 compounds, of which about 1,000 (0.45%) were called active. The sample holds actives, similar compounds and a random draw of the others, so the mix is not that of the screen.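 Rule for the calls: active = plate z-score of nuclear minus cytoplasmic receptor signal below a set negative limit, without overly bright fluorescence or cell loss (cut at about -3.5 in these data, passing the limit was not always enough); inactive = the rest, inconclusive results apart.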

With `CN(CCc1ccccn1)C(=O)CCC1CCCN(Cc2ccccc2OC(F)F)C1` (stereo unspecified), the z-score runs as follows: (at 20 µM, stronger effect = lower value) -0.0542 (inactive); under setting [1], 0.0326; under setting [2], -0.306; under setting [3], 0.247.

With `CCC(=O)Nc1cccc(C2=NOC3(C2)C[C@@H](C(N)=O)N(C(=O)c2cc([N+](=O)[O-])cc([N+](=O)[O-])c2C)C3)c1` (stereo partly specified), the z-score was -0.341 (inactive) (at 20 µM, stronger effect = lower value); -0.348 under setting [1]; -0.641 under setting [2]; 0.119 under setting [3].

On to `Clc1cccc(-c2nc3nc4ccccc4nc3n2Cc2ccco2)c1`, for which the z-score was -4.09 (active) (at 20 µM, stronger effect = lower value); 0.0368 under setting [1]; 2.09 under setting [2]; -1.78 under setting [3].

`COc1ccc(C)cc1NC(=S)Nc1ccccc1SC`: the z-score (at 20 µM, stronger effect = lower value) is -0.497 (inactive); the z-score under setting [1] was 0.252; the z-score under setting [2] was -0.293; the z-score under setting [3] came out at -0.178.

In the case of `O=C(NNS(=O)(=O)Cc1ccccc1)c1ccc([N+](=O)[O-])cc1`, the z-score is, setting by setting: (at 20 µM, stronger effect = lower value) -0.775 (inactive); under setting [1], 0.134; under setting [2], -0.751; under setting [3], -0.634.

With `NNC(=O)c1ccc(Cl)cc1Cl`, the z-score was 0.203 (inactive) (at 20 µM, stronger effect = lower value); -0.823 under setting [1]; -0.243 under setting [2]; 0.206 under setting [3].

Turning to `Nc1ccccc1Sc1ccc(C(F)(F)F)cc1[N+](=O)[O-]`, the z-score (at 20 µM, stronger effect = lower value) was -0.595 (inactive); the z-score under setting [1] was 0.488; the z-score under setting [2] is -0.213; the z-score under setting [3] came to -0.319.

Regarding `Cc1cc(C)c(C#N)c(SCc2[nH]nc3c2C(c2ccccc2)C(C#N)=C(N)O3)n1` (stereo unspecified), the z-score by setting is: (at 20 µM, stronger effect = lower value) -0.933 (inactive); under setting [1], 1.23; under setting [2], -0.0183; under setting [3], -0.255.

As for `COc1ccc(CCNC(=O)c2ccc(CS(=O)(=O)c3ccc(Br)cc3)o2)cc1OC`, the z-score runs as follows: (at 20 µM, stronger effect = lower value) 0.736 (inactive); under setting [1], 0.162; under setting [2], -0.215; under setting [3], 0.28.

Take `COC(=O)/C=C\C(=O)Nc1cccc([N+](=O)[O-])c1`: the z-score by setting is: (at 20 µM, stronger effect = lower value) -4.05 (active); under setting [1], -0.741; under setting [2], 1.08; under setting [3], -2.26.

Turning to `Cc1ccc2nc(C)c3c(c2c1)N(c1ccccc1)CC3`, the z-score was -0.838 (inactive) (at 20 µM, stronger effect = lower value); 0.0751 under setting [1]; -0.205 under setting [2]; -0.482 under setting [3].

As to `OCC(CO)(CO)NCc1ccc(-c2ccccc2)cc1`, the z-score runs as follows: (at 20 µM, stronger effect = lower value) -0.998 (inactive); under setting [1], 0.791; under setting [2], -0.231; under setting [3], -0.299.

Regarding `CC(=O)c1ccc(-c2nnc(CCC(=O)N(C)Cc3cnc4ccccn34)o2)s1`, the z-score is -0.0124 (inactive) (at 20 µM, stronger effect = lower value); -0.441 under setting [1]; -0.212 under setting [2]; 0.00751 under setting [3].

Consider `Nc1ccccc1SCc1cc([N+](=O)[O-])cc2c1OCOC2`, for which the z-score (at 20 µM, stronger effect = lower value) was -0.839 (inactive); the z-score under setting [1] was found to be 0.822; the z-score under setting [2] was 3.91; the z-score under setting [3] is 0.0233.

Take `CCC1=C/C(=C\c2ccc3c(c2)OCO3)C(=O)S1`: the z-score is -3.72 (active) (at 20 µM, stronger effect = lower value); 0.295 under setting [1]; 0.919 under setting [2]; -1.39 under setting [3].

As for `Cc1ccc(CN2CCC(N3CCC(C(=O)NCC4CCCO4)CC3)CC2)o1` (stereo unspecified), the z-score runs as follows: (at 20 µM, stronger effect = lower value) 0.0309 (inactive); under setting [1], -0.115; under setting [2], -0.27; under setting [3], 0.507.

For the molecule `COc1ccccc1NS(=O)(=O)N(C)C`, the z-score (at 20 µM, stronger effect = lower value) was -0.0864 (inactive); the z-score under setting [1] was 0.4; the z-score under setting [2] was -0.101; the z-score under setting [3] was 0.17.

As for `CCOc1ccccc1N1CCN(C(=O)COc2ccc3c(C)cc(=O)oc3c2)CC1`, the z-score was 1.35 (inactive) (at 20 µM, stronger effect = lower value); -0.138 under setting [1]; -0.356 under setting [2]; 0.787 under setting [3].

For `Cc1cccc(Oc2c([N+](=O)[O-])c(=O)n(C)c3ccccc23)c1`, the z-score runs as follows: (at 20 µM, stronger effect = lower value) -4.31 (active); under setting [1], 0.72; under setting [2], 0.943; under setting [3], -2.29.

Regarding `C/C(=N\NC(=O)CSc1nc2ccccc2c(=O)n1-c1ccccc1C)c1cccs1`, the z-score (at 20 µM, stronger effect = lower value) was 0.968 (inactive); the z-score under setting [1] turned out to be -0.667; the z-score under setting [2] was -0.231; the z-score under setting [3] is 0.554.

Regarding `CCN(CC)c1ccc2c(Nc3ccccc3)c(C=O)c(=O)oc2c1`, the z-score is 1.78 (inactive) (at 20 µM, stronger effect = lower value); -1.59 under setting [1]; 1.04 under setting [2]; 1.54 under setting [3].

Take `CCN(CC)C(=O)CSC1c2ccccc2C(=O)N1c1ccccc1` (stereo unspecified): the z-score is 2.73 (inactive) (at 20 µM, stronger effect = lower value); -1.62 under setting [1]; -0.173 under setting [2]; 0.99 under setting [3].

Consider `Cc1ccc(Cn2c(C)nc3c(c2=O)c2nc4ccccc4nc2n3Cc2ccco2)cc1`, for which the z-score is, setting by setting: (at 50 µM, stronger effect = lower value) -4.55 (active); under setting [4], -0.433; under setting [5], 0.482; under setting [6], -1.83.

Turning to `C/C(=N\NC(=O)c1nc(C)cc(C)n1)c1ccccc1`, the z-score reads like this: (at 20 µM, stronger effect = lower value) 1.7 (inactive); under setting [1], -1.78; under setting [2], 0.199; under setting [3], 1.06.

Turning to `Cc1ccc(S(=O)(=O)C2C(=O)NC3(C)CC2c2ccccc2O3)cc1` (stereo unspecified), the z-score (at 20 µM, stronger effect = lower value) is -0.689 (inactive); the z-score under setting [1] is -0.187; the z-score under setting [2] was -0.199; the z-score under setting [3] worked out at -0.503.

Take `COCCN(CCOC)C(=S)Nc1ccccc1Cl`: the z-score is -0.23 (inactive) (at 20 µM, stronger effect = lower value); 0.546 under setting [1]; 0.025 under setting [2]; -0.44 under setting [3].

On to `COc1cc(OC)nc(S(C)(=O)=O)n1`, for which the z-score is, setting by setting: (at 20 µM, stronger effect = lower value) 0.268 (inactive); under setting [1], -0.196; under setting [2], -0.228; under setting [3], -0.13.

On to `Cc1ccc2nc(-c3ccncc3)cc(C(=O)Nc3ccc(OC(F)F)cc3)c2c1`, for which the z-score runs as follows: (at 20 µM, stronger effect = lower value) -0.0501 (inactive); under setting [1], 0.497; under setting [2], -0.311; under setting [3], -0.123.

For `COCCN(Cc1nc(-c2ccc(C(F)(F)F)cc2)no1)C(C)C`, the z-score was -0.214 (inactive) (at 20 µM, stronger effect = lower value); 0.527 under setting [1]; -0.267 under setting [2]; 0.0742 under setting [3].

Regarding `Cc1[nH]c(=O)c(C(=O)/C=C/c2ccccc2)c2c1CCCC2`, the z-score (at 20 µM, stronger effect = lower value) was -3.92 (active); the z-score under setting [1] stood at 0.356; the z-score under setting [2] was determined as 0.353; the z-score under setting [3] was -1.71.

With `CC1(C)CCSC(/C=C/c2ccccc2)=N1`, the z-score is -6.85 (active) (at 20 µM, stronger effect = lower value); 1.01 under setting [1]; 1.09 under setting [2]; -2.95 under setting [3].

With `Cc1cc(SCC(=O)c2ccccc2)nc(SCC(=O)c2ccccc2)n1`, the z-score (at 20 µM, stronger effect = lower value) was 3.42 (inactive); the z-score under setting [1] is -0.936; the z-score under setting [2] is -0.199; the z-score under setting [3] came out at -0.0972.

Consider `O=C(CCl)Nc1ccc(Sc2ccc(NC(=O)CCl)cc2)cc1`, for which the z-score is -2.59 (inactive) (at 20 µM, stronger effect = lower value); 0.102 under setting [1]; 0.25 under setting [2]; -1.01 under setting [3].

Turning to `O=c1[nH][nH]c(=O)c2cc(N3CCCC3)ccc12`, the z-score is, setting by setting: (at 20 µM, stronger effect = lower value) -0.37 (inactive); under setting [1], 0.302; under setting [2], -0.256; under setting [3], 0.0156.

In the case of `Cc1cccc(C)c1NC1=NC(=S)N(c2ccc(N(C)C)cc2)C1(C)C`, the z-score (at 20 µM, stronger effect = lower value) is 1.25 (inactive); the z-score under setting [1] came out at 0.0641; the z-score under setting [2] was -0.0144; the z-score under setting [3] is 0.985.

`O=C(CCl)N(Cc1cccc([N+](=O)[O-])c1)c1cccc(Cl)c1`: the z-score reads like this: (at 20 µM, stronger effect = lower value) -4.69 (active); under setting [1], -1.23; under setting [2], 2.38; under setting [3], -2.48.

Regarding `COc1cc(/C=N\NC(=O)CNC(=O)c2cccc([N+](=O)[O-])c2)ccc1O`, the z-score (at 20 µM, stronger effect = lower value) is 2.51 (inactive); the z-score under setting [1] is -1.15; the z-score under setting [2] was 0.0365; the z-score under setting [3] was 1.56.

`O=C(Nc1ccc(F)cc1)c1cccnc1N1CCOCC1`: the z-score reads like this: (at 50 µM, stronger effect = lower value) 0.0462 (inactive); under setting [4], 1.37; under setting [5], -0.00933; under setting [6], 0.174.

For `CCCc1nc2oc3c(=O)[nH]cnc3c2c2c1COC(C)(C)C2`, the z-score by setting is: (at 20 µM, stronger effect = lower value) -0.456 (inactive); under setting [1], 0.775; under setting [2], -0.274; under setting [3], -0.288.

With `COc1ccc(C(C#N)N2N=C(C)CC2(C)C)cc1` (stereo unspecified), the z-score is, setting by setting: (at 20 µM, stronger effect = lower value) -0.0116 (inactive); under setting [1], -0.511; under setting [2], -0.208; under setting [3], -0.808.

For `CCCSC(=S)NC1CCS(=O)(=O)C1` (stereo unspecified), the z-score by setting is: (at 20 µM, stronger effect = lower value) -1.85 (inactive); under setting [1], 0.977; under setting [2], -0.0684; under setting [3], -0.34.

On to `CCn1c(SCc2cc(=O)n3ccsc3n2)nc2ccccc21`, for which the z-score (at 20 µM, stronger effect = lower value) is -0.0624 (inactive); the z-score under setting [1] was -0.534; the z-score under setting [2] is -0.319; the z-score under setting [3] was determined as 0.783.

As for `CC(C)(C)c1cc(NC(=O)NN2CCOCC2)nn1-c1c(Cl)cc(Cl)cc1Cl`, the z-score is 0.305 (inactive) (at 20 µM, stronger effect = lower value); 0.973 under setting [1]; -0.287 under setting [2]; -0.0782 under setting [3].

Regarding `O=C(CCCOc1ccccc1)NCc1ccco1`, the z-score reads like this: (at 20 µM, stronger effect = lower value) 0.563 (inactive); under setting [1], -0.922; under setting [2], -0.00359; under setting [3], 0.541.
